This note sets out measurements from publication PMC4919474 (EBioMedicine, 2016).

For the test, the system named is Drosophila S3 cells. Nature of the test: qHTS of OA-induced lipid droplet storage in S3 cells. In kind it is cell-based. The conditions noted are these: Drosophila melanogaster. An outline of the steps: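 Drosophila S3 cells in medium with 5% FCS receive library compounds at […] (46 μM to 3 nM, 1:5 steps). Droplets are induced with 400 μM oleic acid on fatty-acid-free BSA. After 18 h, cells are fixed and stained with BODIPY 493/503 (lipid) and CellTracker Red CMTPX (cell count), then read by 488 nm laser scanning. Lipid signal is normalised to cell number; dose-response curves are fitted.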
Background: Quantitative high-throughput screening tests each substance at several concentrations.

What is called EC50 is the concentration giving half of the maximal effect. A lower EC50 goes with a more potent agent. Compound `CCC/C=C/C/C=C/C=C/C=N/NN=O` [TriacsinC] showed a half-maximal effective concentration (EC50) of 90 nM.
